Measured values collected from several papers.
Lines come from different studies, so protocols differ.

CCOC(=O)C1=C(CN2CCC[C@@H]2C(=O)Nc2ccc(B(O)O)cc2)NC(c2nccs2)=N[C@H]1c1ccc(F)cc1Br  AUC(0-inf) (CD-1 mouse, plasma; intravenous, 2 mg/kg): 723 ng·h/mL
Cc1ccc(CCC(=O)Nc2nnc(S(N)(=O)=O)s2)cc1  AUC (male BALB/c mouse, plasma; oral, 20 mg/kg): 12.5 µM·h
NCc1cc2c(cc1F)C(=O)N(C1CCC(=O)NC1=O)C2 (stereo not shown)  AUC(0-inf) (male CD-1 mouse, plasma; intravenous, 1 mg/kg): 149 ng·h/mL
CC(C)[C@@H](CS(=O)(=O)C(C)C)N1C(=O)[C@@](C)(CC(=O)O)C[C@H](c2cccc(Cl)c2)[C@H]1c1ccc(Cl)cc1  AUC(0-inf) (FVB mouse, brain; oral, 20 mg/kg, single dose): 36.3 ng·h/mL
CCOC(=O)c1c(NC(=O)CNC(C)C)sc2c1CCCCC2  AUC(0-inf) (male mouse, plasma; intraperitoneal, 5 mg/kg, single dose): 311 ng·h/mL
COCC(=O)N1CCc2[nH]c3c(Cl)c(Cl)ccc3c2[C@@H]1C  AUC(0-inf) (C57BL/6 mouse, blood; oral, 20 mg/kg): 8.24 µM·h
O=C1CCC(N2Cc3cc(CO)c(F)cc3C2=O)C(=O)N1 (stereo not shown)  AUC(0-inf) (male CD-1 mouse, plasma; intravenous, 1 mg/kg): 316 ng·h/mL
CN(C)C(=O)c1cc2cnc(Nc3ccc(-c4ccc5c(=O)cc(N6CCOCC6)oc5c4)cc3)nc2n1C1CCCC1  AUC(0-inf) (BALB/c mouse, plasma; oral, 20 mg/kg): 2890 ng·h/mL
Cc1nc2ccc(OCc3ccc(C(F)(F)F)cc3)cc2[nH]1  AUC(0-inf) (male BALB/c mouse, plasma; oral, 10 mg/kg): 13200 ng·h/mL
NCc1ccc(-c2nn(Cc3ccccc3)c3ccccc23)o1  AUC(0-t) (male CD-1 mouse, plasma; intravenous, 5 mg/kg): 1310 ng·h/mL
OCc1nc2ccc(NCc3ccc(C(F)(F)F)cc3)cc2[nH]1  AUC(0-inf) (male BALB/c mouse, plasma; oral, 10 mg/kg): 2730 ng·h/mL
O=C1CCC(N2Cc3cc(C4CCN(Cc5ccccc5)CC4)ccc3C2=O)C(=O)N1 (stereo not shown)  AUC(0-inf) (male CD-1 mouse, plasma; oral, 3 mg/kg): 603 ng·h/mL
COc1cccc2c(N3CCC(CCP(=O)(O)O)CC3)ncnc12  AUC(0-inf) (female C57BL/6 mouse, serum; subcutaneous, 50 mg/kg): 18300 ng·h/mL
